# ABCG2 inh = blocks JC-1 efflux by human ABCG2 transporter. AID 1325. inhibition, % at 6.6 µM. IgMXP3 cells, flow cytometry. Q9UNQ0. 0.1% of 190,000 active;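 active = inhibition above 80%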;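 note: 0% = DMSO and 100% = nicardipine control wells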
#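 Test system: ABCG2 IgMXP3 and barcoded ABCB1 CCRF-Adr cell mix; Schedule: cells with compound and JC-1, 10 min at 25 °C, rotating, no wash; Technique: flow cytometry of retained JC-1 fluorescence; Measure: % inhibition of efflux relative to nicardipine and DMSO; Controls: nicardipine high and DMSO low controls.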
# WT yeast gro inh = growth inhibition of WT yeast, mitochondrial fusion screen; mitochondrial fusion phenotypic screen, WT strain; inhibition, % at 10 µM; 2.1% of 190,000 active; AID 1362; in the data active = inhibition above about 58%; tested in S. cerevisiae
# MEKK3 PB1 HTS = modulators (inhibitors or enhancers) of MEK5 binding to human MEKK3 PB1 domain; 1.4% of 290,000 active; binding response (% of control), % at 10 µM; bead-based flow cytometry, Alexa488-MEK5 binding to MEKK3; actives lie on both sides; 0 = blocked by unlabeled MEK5, 100 = vehicle;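 active = binding response more than 3 SD above or below the average of its plate-row segment, actives on both sides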;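 note: Alexa488 bead fluorescence after subtracting the streptavidin-only scavenger bead signal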
# MEKK2 mut-MEK5 = signal of MEK5 binding to mutant human MEKK2 PB1 domain. bead flow cytometry, Alexa488-MEK5 binding to MEKK2 mutant. percent response, % at 10 µM. 0.35% of 290,000 active. AID 1530; in the data active = percent response above about 24%, passing the limit was not always enough
# ABCB1 block = blocks JC-1 efflux by human ABCB1 transporter; P08183; 0.067% of 190,000 active; CCRF-Adr cells, flow cytometry; inhibition, % at 6.6 µM; in the data active = inhibition above about 40%;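 note: 0% = vehicle and 100% = reference inhibitor; higher value means more JC-1 retained so stronger ABCB1 efflux block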
# Target sequence (P08183 whole entry, looked up): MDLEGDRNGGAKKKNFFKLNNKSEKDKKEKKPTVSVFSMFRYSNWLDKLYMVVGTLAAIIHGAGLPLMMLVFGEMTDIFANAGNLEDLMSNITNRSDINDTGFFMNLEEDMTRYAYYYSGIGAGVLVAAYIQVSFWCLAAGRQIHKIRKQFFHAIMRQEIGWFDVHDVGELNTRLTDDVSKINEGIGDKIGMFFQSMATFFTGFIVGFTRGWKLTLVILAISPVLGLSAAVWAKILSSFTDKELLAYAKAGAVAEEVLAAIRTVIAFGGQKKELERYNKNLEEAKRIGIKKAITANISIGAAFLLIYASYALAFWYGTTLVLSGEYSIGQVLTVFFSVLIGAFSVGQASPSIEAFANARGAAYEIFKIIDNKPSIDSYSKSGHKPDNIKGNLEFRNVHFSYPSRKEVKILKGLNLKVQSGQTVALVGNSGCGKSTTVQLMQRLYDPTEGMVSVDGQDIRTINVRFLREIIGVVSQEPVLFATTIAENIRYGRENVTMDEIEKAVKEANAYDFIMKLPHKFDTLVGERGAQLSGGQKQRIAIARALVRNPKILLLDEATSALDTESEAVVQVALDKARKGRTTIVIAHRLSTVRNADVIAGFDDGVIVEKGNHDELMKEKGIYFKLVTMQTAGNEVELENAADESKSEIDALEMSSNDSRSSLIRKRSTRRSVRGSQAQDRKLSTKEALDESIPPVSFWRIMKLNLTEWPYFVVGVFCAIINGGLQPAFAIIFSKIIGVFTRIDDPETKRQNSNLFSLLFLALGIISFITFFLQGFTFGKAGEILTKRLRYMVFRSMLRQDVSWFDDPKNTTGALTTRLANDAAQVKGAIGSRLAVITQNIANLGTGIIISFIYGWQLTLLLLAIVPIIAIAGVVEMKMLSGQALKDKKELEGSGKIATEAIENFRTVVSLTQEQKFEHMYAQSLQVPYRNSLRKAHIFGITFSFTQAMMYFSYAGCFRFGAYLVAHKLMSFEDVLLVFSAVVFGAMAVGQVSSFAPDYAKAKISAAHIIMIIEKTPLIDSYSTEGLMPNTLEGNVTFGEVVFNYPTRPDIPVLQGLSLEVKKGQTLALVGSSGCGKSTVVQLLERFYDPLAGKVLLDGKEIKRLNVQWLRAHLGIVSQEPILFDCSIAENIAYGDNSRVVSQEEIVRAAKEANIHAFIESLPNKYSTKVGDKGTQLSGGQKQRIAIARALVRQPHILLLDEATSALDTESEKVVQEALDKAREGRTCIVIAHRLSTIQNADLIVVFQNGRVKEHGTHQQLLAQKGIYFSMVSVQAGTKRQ
# MEKK2wt PB1 HTS = raises or lowers MEK5 binding to wildtype human MEKK2 PB1 domain. Q9Y2U5. bead flow cytometry, Alexa488-MEK5 binding to MEKK2 WT; actives lie on both sides. binding response (% of control), % at 10 µM. 1.1% of 290,000 active. AID 1531; in the data active = binding response below about 67% or above about 130%
# MEKK2wt confirm = raises or lowers MEK5 binding to wildtype human MEKK2, retest; shares compounds with MEKK3 PB1 HTS; bead flow cytometry, Alexa488-MEK5 binding to MEKK2 WT; actives lie on both sides; binding response (% of control), % at 10 µM; 2.4% of 5,900 active; in the data active = binding response below about 16% or above about 210%; inactive = in between
# MEKK2mut confirm = signal of MEK5 binding to mutant human MEKK2, retest | shares compounds with MEKK3 PB1 HTS | percent response, % at 10 µM | bead flow cytometry, Alexa488-MEK5 binding to MEKK2 mutant | AID 1893 | 2% of 5,900 active; in the data active = percent response mostly above about 71%, no sharp cut-off; inactive = mostly below about 38%;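 note: higher means compound restores mutant binding toward wildtype level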
# MEKK3-MEK5 inh = MEKK3-MEK5 PB1 inhibition, single concentration confirmation; shares compounds with MEKK3 PB1 HTS; bead flow cytometry, Alexa488-MEK5 binding to MEKK3; active compounds read low; binding response (% of control), % at 10 µM; 1.8% of 5,900 active;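 active = binding response below 72% of control, or above a set upper limit, though filed actives all read lower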;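 note: 100% = DMSO only wells and 0% = binding blocked by excess unlabeled MEK5; lower values mean stronger disruption of MEK5 binding to MEKK3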
# Active calls of the source: *; x = no result given; [ ] = dose if it differs, or a comment. Shown are actives, neighbours in structure and some others; about 3.5% of the full set was active somewhere.
SMILES,ABCG2 inh,WT yeast gro inh,MEKK3 PB1 HTS,MEKK2 mut-MEK5,ABCB1 block,MEKK2wt PB1 HTS,MEKK2wt confirm,MEKK2mut confirm,MEKK3-MEK5 inh
CC(=O)c1sc(N)c(C(=O)OC(C)C)c1C,2,4,105,1,0,107,x,x,x
COc1ccccc1CNC(=O)CN(C)Cc1ccc(SC)cc1,x,x,100,-1,x,103,x,x,x
CC1(C(=O)NCc2ccccn2)C=CCN1C(=O)c1ccccc1 (stereo not drawn),2,-14,50*[inhibitor],1,-1,65,114,12,110
COc1cccc(C(=O)NCCCn2ccnc2)c1,5,0,93,-9,1,94,x,x,x
CCCCOc1ccc(CSCCN)cc1Cl,x,x,128*,41,x,169*,108,3,97
CCN(CC)CCNC(=O)CS(=O)Cc1nc(-c2ccc(Cl)cc2)oc1C (stereo not drawn),9,8,49*[inhibitor],-21,1,62,111,12,109
CC1(C)Cc2nc(N3CCCC3)c(C#N)cc2CO1,2,-3,129*,2,0,117,99,-7,101
COc1ccc(/C=C/c2nc3ccccc3n2Cc2ccccc2OC)cc1,5,75*,151*,5,2,105,111,3,107
Cc1[nH]c2ccccc2c1/C=C/c1nc2ccccc2c(=O)n1-c1cccc([N+](=O)[O-])c1,-6,6,90,-7,-1,90,x,x,x
COc1cc(C(=O)N2CCN(Cc3ccc4c(c3)OCO4)CC2)cc(OC)c1OC,x,x,99,28*,x,102,98,-1,102
Cn1cc(CNC(=O)c2sc3cccc(Cl)c3c2Cl)cn1,2,13,131*,11,0,102,96,2,101
O=[N+]([O-])c1ccc2sc(SCc3nc4ccccn4c3Br)nc2c1,-1,-6,138*,0,0,104,102,-2,102
CCc1ccc(C2=NN(CCC(=O)NC3CC3)C(=O)CC2)cc1,15,-2,144*,0,1,106,98,-12,101
O=C(NCc1ccc(F)cc1)C1CC(=O)N(CCc2ccccc2)C1 (stereo not drawn),3,-17,2.0*[inhibitor],-69,1,3.0*[inhibitor],106,5,103
CCN(c1ccccc1)S(=O)(=O)c1ccc(Cl)c(NC(=O)CSc2nnc(C)s2)c1,22,2,101,1,1,102,x,x,x
CCOC(=O)N1CCN(C(=O)c2oc3ccc(S(=O)(=O)N4CCCCC4)cc3c2C)CC1,6,6,94,-1,2,91,x,x,x
Fc1cccc(CCN2C(=S)NC[C@@H]2CC2CCCCC2)c1,x,x,110,2,x,98,x,x,x
Cc1cc(C)c2sc(NC(=O)c3ccc([N+](=O)[O-])o3)nc2c1,x,x,102,-2,x,98,x,x,x
CNC(=O)N(C1=NCCCCC1)c1ccc(Br)cc1,-13,-10,129*,0,-1,103,107,7,107
Cc1cccc(NC(=O)COC(=O)Cc2c[nH]c3ccccc23)c1C,4,0,91,-4,0,92,x,x,x
Cc1ccc(NC(=O)Cn2nnc(C(=O)NCc3cccs3)c2N)cc1F,x,x,90,-10,x,88,x,x,x
Cc1cc(C)c(OCCCNC2CCCC2)c(Br)c1,x,x,106,11,x,118,x,x,x
COc1ccccc1NC(=O)CSc1nc2ccccc2nc1N1CC(C)OC(C)C1 (stereo not drawn),x,x,96,-9,x,87,x,x,x
CCOC(=O)N1CCC(Nc2nc3ccccc3n3cnnc23)CC1,x,-1,0.0*[inhibitor],-43,x,0.0*[inhibitor],97,-4,99
CCOC(=O)C(C)C1(O)c2ccccc2-c2ncccc21 (stereo not drawn),7,-25,99,0,0,101,x,x,x
SMILES,ABCG2 inh,WT yeast gro inh,MEKK3 PB1 HTS,MEKK2 mut-MEK5,ABCB1 block,MEKK2wt PB1 HTS,MEKK2wt confirm,MEKK2mut confirm,MEKK3-MEK5 inh
O=C(O)c1cc(-c2ccc(-c3ccc(F)cc3)o2)nc2ccccc12,x,x,95,-9,x,95,x,x,x
COc1cccc(C2=CC(c3cccc(OC)c3OC(F)F)n3nnnc3N2)c1 (stereo not drawn),4,8,100,3,1,98,x,x,x
O=c1ccc2c(-c3ccccc3)c3ccc(O)cc3oc-2c1,x,x,74,-48,x,108,x,x,x
CC(CC(=O)Nc1ccc(C(N)=O)cc1)c1ccccc1 (stereo not drawn),3,4,97,1,0,102,x,x,x
Cc1c(C(N)=O)sc(N)c1C(=O)OC(C)C,2,-6,122*,8,0,118,103,0,106
CCOC(=O)C(=NC(C)C)NNc1cc(Cl)ccc1Cl,30,18,141*,0,1,104,100,-1,100
O=C(CSc1nc(O)c(Cc2ccccc2)c(=O)[nH]1)N1CCOCC1,x,x,131*,31,x,118,98,2,99
CCn1cc(C(=O)O)c(=O)c2cc(F)c(N3CCN(C(=S)NC(=O)c4ccc(OC)cc4)CC3)cc21,x,x,104,4,x,105,x,x,x
COc1cc(CNC2CCCCCCC2)cc(Cl)c1OCC(N)=O,x,x,98,0,x,105,x,x,x
COc1ccc(/C=N/n2cnc3c([nH]c4ccc(F)cc43)c2=O)cc1CN1CCCC1,x,x,108,15,x,128,x,x,x
O=C(O)/C=C/c1ccc(S(=O)(=O)Nc2ccc(OCc3ccccc3)cc2)cc1,x,x,73*[inhibitor],-22,x,84,92,-2,97
CN1CCN(NC(=O)C2CC2)CC1,3,-4,142*,0,1,104,106,-3,103

# Compound activity (PubChem)
